Measured values: ChEMBL document CHEMBL3580642, “Cytotoxic Bryostatin Derivatives from the South China Sea Bryozoan Bugula neritina” (J Nat Prod, 2015)
The source made the active and inactive calls. No cut-off for these calls is given here.

Key:
U-937 [1] = test: Cytotoxicity against human U937 cells assessed as reduction in cell viability at 20 ug/ml incubated for 72 hrs by MTT method; assay type: functional, cell-based
Procedure, shortened: (§1)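 Cultures were kept in RPMI-1640 or DMEM with 10% FBS at 37 °C, 5% CO2. Adherent cells were dosed after 12 h attachment, and suspension cells were seeded at 1 × 10^5 cells/mL. Triplicate 72 h exposure was followed by MTT, DMSO solubilisation and OD 490 nm. Activity was scored at a concentration of 20 μg/mL.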

SGC-7901 = test: Cytotoxicity against human SGC7901 cells assessed as reduction in cell viability at 20 ug/ml incubated for 72 hrs by MTT method; assay type: functional, cell-based; procedure, shortened: as §1
K562 [2] = test: Cytotoxicity against human K562 cells assessed as reduction in cell viability at 20 ug/ml incubated for 72 hrs by MTT method; assay type: functional, cell-based; procedure, shortened: as §1
HeLa [3] = test: Cytotoxicity against human HeLa cells assessed as reduction in cell viability at 20 ug/ml incubated for 72 hrs by MTT method; assay type: functional, cell-based; procedure, shortened: as §1
K562 [4] = test: Cytotoxicity against human K562 cells assessed as reduction in cell viability incubated for 72 hrs by MTT method; assay type: functional, cell-based; settings: K562, 72 h
Procedure, shortened: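 Cells were grown in RPMI-1640 or DMEM with 10% FBS at 37 °C, humidified 5% CO2. Adherent cells attached for 12 h before dosing, and suspension cells were seeded at 1 × 10^5 cells/mL. […] MTT read-out used DMSO solubilisation and OD 490 nm. IC50 came from mean OD versus concentration curves.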

[5] = Cytotoxicity against human SGC7901 cells assessed as reduction in cell viability incubated for 72 hrs by MTT method; settings: SGC-7901, 72 h
HeLa [6] = test: Cytotoxicity against human HeLa cells assessed as reduction in cell viability incubated for 72 hrs by MTT method
U-937 [7] = test: Cytotoxicity against human U937 cells assessed as reduction in cell viability incubated for 72 hrs by MTT method; assay type: functional, cell-based; settings: U-937, 72 h

CCCC(=O)O[C@H]1/C(=C/C(=O)OC)C[C@@H]2C[C@H]([C@@H](C)O)OC(=O)C[C@H](O)C[C@@H]3C[C@H](OC(=O)CC(C)C)C(C)(C)[C@](O)(C[C@@H]4C/C(=C/C(=O)OC)C[C@H](/C=C/C(C)(C)[C@]1(O)O2)O4)O3
inhibition (U-937 [1]): inactive | inhibition (SGC-7901): inactive | inhibition (K562 [2]): inactive | inhibition (HeLa [3]): inactive

CCCC(=O)O[C@H]1/C(=C/C(=O)OC)C[C@H]2C[C@H]([C@@H](C)O)OC(=O)C[C@H](O)C[C@@H]3C[C@H](OC(=O)C(C)(C)C)C(C)(C)[C@](OC)(C[C@@H]4C/C(=C/C(=O)OC)C[C@H](/C=C/C(C)(C)[C@]1(O)O2)O4)O3
inhibition (U-937 [1]): inactive | inhibition (SGC-7901): inactive | inhibition (K562 [2]): inactive | inhibition (HeLa [3]): inactive

COc1cccc2c1C(=O)c1c(O)c3c(c(O)c1C2=O)C[C@@](O)(C(=O)CO)C[C@@H]3O[C@H]1C[C@H](N)[C@H](O)[C@H](C)O1 [DOXORUBICIN]
IC50 (K562 [4]): 200 nM | IC50 [5]: 200 nM | IC50 (HeLa [6]): 100 nM

CCCC(=O)O[C@H]1/C(=C/C(=O)OC)C[C@H]2C[C@H]([C@@H](C)O)OC(=O)C[C@H](O)C[C@@H]3C[C@H](OC(=O)C(C)(C)C)C(C)(C)[C@](O)(C[C@@H]4C/C(=C/C(=O)OC)C[C@H](/C=C/[C@H](C)[C@]1(O)O2)O4)O3
inhibition (SGC-7901): inactive | IC50 (U-937 [7]): 7700 nM | IC50 (K562 [4]): 9900 nM | inhibition (HeLa [3]): inactive
